In ChEMBL document CHEMBL3414429, “3,4-diaminobenzoic acid derivatives as inhibitors of the oxytocinase subfamily of M1 aminopeptidases with immune-regulating properties” (J Med Chem, 2015):
Calls of active or inactive are those of the source. No cut-off for these calls is given here.

How the values were obtained:
[1] = biological target: Leucyl-cystinyl aminopeptidase (Homo sapiens, UniProt Q9UIQ6); assay: Inhibition of human recombinant IRAP expressed in baculovirus infected cabbage looper ovary Hi5 cells using L-leucine-7-amido-4-methyl coumarin as substrate after 5 to 10 mins by fluorescence assay; parameters: species or system Female gonad, BTI-TN-5B1-4
[2] = biological target: Endoplasmic reticulum aminopeptidase 1 (Homo sapiens, UniProt Q9NZ08); assay: Inhibition of human recombinant ERAP1 expressed in baculovirus infected […] using L-leucine-7-amido-4-methyl coumarin as substrate up to 100 uM after 5 to 10 mins by fluorescence assay
Outline: (§1)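 Recombinant human enzymes made in baculovirus-infected Hi5 cells, kept in 10 mM HEPES pH 7, 100 mM NaCl, 10% glycerol. ERAP1 30 nM, ERAP2 6 nM or IRAP 6 nM with 50 μM substrate (L-AMC for ERAP1 and IRAP, R-AMC for ERAP2) and varied inhibitor. Fluorescence rise followed at ex 380/em 460; IC50 from fit of activity against inhibitor concentration.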

[3] = biological target: Endoplasmic reticulum aminopeptidase 2 (Homo sapiens, UniProt Q6P179); assay: Inhibition of human recombinant ERAP2 expressed in baculovirus infected cabbage looper ovary Hi5 cells using L-arginyl-7-amido-4-methyl coumarin as substrate up to 100 uM after 5 to 10 mins by fluorescence assay; conditions: BTI-TN-5B1-4; outline: as §1
[4] = biological target: T1, Endoplasmic reticulum aminopeptidase 1 (Mus musculus) (UniProt Q9EQH2); assay: Inhibition of ERAP1 in mouse RAW264.7 cells assessed as reduction in interferon-gamma/LPS-induced phagocytosis after 24 hrs by fluorescent latex beads internalization assay; format: cell-based
T1 sequence (whole entry): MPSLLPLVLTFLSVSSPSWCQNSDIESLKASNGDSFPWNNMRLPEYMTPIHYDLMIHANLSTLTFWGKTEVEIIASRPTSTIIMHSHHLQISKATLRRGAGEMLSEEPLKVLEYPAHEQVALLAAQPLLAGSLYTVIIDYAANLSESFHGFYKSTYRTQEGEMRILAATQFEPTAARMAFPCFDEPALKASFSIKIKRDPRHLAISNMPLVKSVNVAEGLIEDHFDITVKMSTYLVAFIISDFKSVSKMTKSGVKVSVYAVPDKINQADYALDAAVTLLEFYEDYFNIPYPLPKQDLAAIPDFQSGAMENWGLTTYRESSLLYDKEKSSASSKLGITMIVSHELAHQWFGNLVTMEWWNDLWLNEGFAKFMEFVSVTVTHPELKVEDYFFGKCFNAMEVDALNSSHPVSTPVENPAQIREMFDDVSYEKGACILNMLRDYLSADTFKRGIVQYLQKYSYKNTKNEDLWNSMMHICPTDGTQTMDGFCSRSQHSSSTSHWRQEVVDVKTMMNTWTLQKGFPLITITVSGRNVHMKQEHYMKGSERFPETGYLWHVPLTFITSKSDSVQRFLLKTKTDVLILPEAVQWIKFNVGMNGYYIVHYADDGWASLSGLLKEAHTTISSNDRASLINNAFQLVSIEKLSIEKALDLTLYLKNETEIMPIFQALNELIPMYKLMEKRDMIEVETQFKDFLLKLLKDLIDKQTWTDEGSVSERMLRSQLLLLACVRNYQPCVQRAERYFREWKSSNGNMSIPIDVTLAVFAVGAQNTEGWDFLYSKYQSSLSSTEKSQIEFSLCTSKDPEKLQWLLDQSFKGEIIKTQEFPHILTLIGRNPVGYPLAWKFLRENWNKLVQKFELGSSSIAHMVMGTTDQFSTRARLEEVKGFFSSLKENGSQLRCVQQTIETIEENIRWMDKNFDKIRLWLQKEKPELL
Outline: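 RAW264.7 cells in RPMI 1640/10% FBS, seeded 2×10^4/well for 24 h. Activated with IFN-γ (100 IU/mL) plus LPS (1 μg/mL) with or without inhibitor at various concentrations. FITC-IgG latex beads given in 1% FBS medium for 24 h at 37 °C. Uptake read as fluorescence (ex 485/em 535) after PBS washes; ED50 from curve fit.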

[5] = test system: Insulin-regulated aminopeptidase, Lnpep (Mus musculus); assay: Inhibition of IRAP in mouse BMDC assessed as blockade of cross-presentation by measuring IL-2 level incubated for 1 day followed by compound wash out and incubated for 6 hrs with yeast cells expressing surface ovalbumin measured 20 hrs post CD8+ T cell-induction by sandwich ELISA method
[6] = test system: T-cell; assay: Blockade of cross-presentation in mouse IRAP-deficient BMDC assessed as IL-2 level incubated for 1 day […] and incubated for 6 hrs with yeast cells expressing surface ovalbumin measured 20 hrs post CD8+ T cell-induction by sandwich ELISA method; format: functional, cell-based
Outline: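 BMDCs from wild-type or IRAP knockout mice, grown 7 days from bone-marrow progenitors in IMDM/10% FCS with GM-CSF-containing J558 supernatant. Inhibitor added day 6 and kept through all steps. Day 7: serial dilutions of surface-ovalbumin yeast for 6 h, then OT-I lymph-node CD8+ T cells (T/BMDC 1.5:1) for 20 h. Supernatant IL-2 by sandwich ELISA; glutaraldehyde-fixed BMDC background subtracted; duplicate wells.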

Chain of Leucyl-cystinyl aminopeptidase (Q9UIQ6 whole entry): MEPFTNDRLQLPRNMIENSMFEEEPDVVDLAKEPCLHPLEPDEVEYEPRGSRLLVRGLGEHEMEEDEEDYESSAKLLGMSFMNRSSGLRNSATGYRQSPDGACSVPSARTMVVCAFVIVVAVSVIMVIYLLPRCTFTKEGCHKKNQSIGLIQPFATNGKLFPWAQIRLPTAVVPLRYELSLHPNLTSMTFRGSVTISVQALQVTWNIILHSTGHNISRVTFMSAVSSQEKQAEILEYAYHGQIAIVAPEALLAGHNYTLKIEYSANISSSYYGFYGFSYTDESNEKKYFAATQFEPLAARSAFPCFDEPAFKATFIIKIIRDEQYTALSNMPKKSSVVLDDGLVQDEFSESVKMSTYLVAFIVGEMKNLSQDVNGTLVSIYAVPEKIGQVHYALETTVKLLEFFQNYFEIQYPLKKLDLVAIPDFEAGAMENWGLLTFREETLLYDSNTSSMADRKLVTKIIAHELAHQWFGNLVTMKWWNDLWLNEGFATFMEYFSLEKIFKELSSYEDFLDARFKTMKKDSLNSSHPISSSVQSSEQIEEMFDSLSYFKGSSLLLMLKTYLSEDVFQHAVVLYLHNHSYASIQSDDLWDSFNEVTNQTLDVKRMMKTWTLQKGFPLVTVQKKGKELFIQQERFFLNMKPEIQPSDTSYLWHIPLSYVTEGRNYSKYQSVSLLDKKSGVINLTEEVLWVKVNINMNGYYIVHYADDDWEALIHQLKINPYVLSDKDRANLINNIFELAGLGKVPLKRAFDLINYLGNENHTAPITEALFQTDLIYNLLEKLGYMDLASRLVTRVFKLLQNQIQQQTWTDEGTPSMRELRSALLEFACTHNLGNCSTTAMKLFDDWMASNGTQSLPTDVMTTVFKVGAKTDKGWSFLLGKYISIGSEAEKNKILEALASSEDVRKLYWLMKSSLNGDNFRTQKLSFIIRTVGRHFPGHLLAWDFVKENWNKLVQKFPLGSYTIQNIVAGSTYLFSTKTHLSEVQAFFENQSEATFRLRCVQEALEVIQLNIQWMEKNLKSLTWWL
Chain of Endoplasmic reticulum aminopeptidase 1 (Q9NZ08 whole entry): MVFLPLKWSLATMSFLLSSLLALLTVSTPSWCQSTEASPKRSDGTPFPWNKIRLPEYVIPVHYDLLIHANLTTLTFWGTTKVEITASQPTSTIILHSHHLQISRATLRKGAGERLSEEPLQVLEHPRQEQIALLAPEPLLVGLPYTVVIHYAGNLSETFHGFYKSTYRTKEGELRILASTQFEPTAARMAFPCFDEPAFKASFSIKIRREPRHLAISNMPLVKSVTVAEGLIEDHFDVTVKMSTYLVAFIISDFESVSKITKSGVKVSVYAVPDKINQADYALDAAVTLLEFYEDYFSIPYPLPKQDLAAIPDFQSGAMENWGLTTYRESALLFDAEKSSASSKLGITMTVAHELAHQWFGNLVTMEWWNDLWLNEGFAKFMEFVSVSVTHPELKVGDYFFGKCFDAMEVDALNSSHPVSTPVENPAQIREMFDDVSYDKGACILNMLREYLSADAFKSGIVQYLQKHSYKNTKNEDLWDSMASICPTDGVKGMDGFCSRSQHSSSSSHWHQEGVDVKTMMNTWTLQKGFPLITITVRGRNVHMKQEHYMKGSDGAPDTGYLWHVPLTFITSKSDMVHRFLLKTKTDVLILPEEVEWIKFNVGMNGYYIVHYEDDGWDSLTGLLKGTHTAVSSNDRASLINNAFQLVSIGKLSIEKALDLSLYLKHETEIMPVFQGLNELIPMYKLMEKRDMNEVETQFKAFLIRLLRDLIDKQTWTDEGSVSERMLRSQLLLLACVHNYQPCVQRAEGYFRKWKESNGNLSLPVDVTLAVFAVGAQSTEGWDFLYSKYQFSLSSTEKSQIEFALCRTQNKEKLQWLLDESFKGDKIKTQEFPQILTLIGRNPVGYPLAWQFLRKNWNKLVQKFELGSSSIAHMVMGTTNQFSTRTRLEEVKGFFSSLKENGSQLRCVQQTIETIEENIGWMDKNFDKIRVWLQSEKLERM
Chain of Endoplasmic reticulum aminopeptidase 2 (Q6P179 whole entry): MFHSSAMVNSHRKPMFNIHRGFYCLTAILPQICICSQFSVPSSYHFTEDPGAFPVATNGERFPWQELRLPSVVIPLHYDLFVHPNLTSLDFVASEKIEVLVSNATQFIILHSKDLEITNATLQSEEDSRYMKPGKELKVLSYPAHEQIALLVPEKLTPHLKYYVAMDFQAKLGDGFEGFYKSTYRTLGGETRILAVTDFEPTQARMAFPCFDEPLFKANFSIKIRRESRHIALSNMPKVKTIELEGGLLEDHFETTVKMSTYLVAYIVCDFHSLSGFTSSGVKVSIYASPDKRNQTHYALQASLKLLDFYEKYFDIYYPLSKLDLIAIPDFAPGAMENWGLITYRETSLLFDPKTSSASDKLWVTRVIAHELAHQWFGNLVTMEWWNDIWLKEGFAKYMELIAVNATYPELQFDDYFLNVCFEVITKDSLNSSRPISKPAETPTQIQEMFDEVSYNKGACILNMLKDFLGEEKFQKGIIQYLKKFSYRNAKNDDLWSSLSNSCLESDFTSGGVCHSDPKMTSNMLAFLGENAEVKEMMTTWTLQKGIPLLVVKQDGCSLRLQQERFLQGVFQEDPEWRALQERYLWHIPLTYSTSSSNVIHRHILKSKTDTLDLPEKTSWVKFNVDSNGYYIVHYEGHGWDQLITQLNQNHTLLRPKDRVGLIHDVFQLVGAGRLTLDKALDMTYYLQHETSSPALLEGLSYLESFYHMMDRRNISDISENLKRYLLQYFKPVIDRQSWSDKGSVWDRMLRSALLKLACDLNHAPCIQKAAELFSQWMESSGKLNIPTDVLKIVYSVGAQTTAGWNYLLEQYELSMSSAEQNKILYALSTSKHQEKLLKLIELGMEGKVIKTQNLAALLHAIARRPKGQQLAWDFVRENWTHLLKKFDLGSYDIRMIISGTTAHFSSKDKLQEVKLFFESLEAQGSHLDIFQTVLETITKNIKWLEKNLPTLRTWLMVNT

IC50 [1]	inhibition [2]	inhibition [3]	ED50 [4]	inhibition [4]	ED50 [5]	inhibition [5]	SMILES	Activity [6]
> 100000 nM	inactive	inactive	–	–	–	–	COC(=O)[C@H](CCCCN)NC(=O)c1ccc(NC(=O)[C@@H](N)CC(C)C)c(N)c1	–
> 100000 nM	inactive	inactive	–	–	–	–	NCCC[C@H](NC(=O)c1ccc(N)c(NC(=O)[C@@H](N)CCc2ccccc2)c1)C(=O)O	–
3900 nM	inactive	–	–	–	–	–	CCCC[C@H](N)C(=O)Nc1ccc(C(=O)N[C@H](C(=O)O)C(C)C)cc1N	–
–	–	–	560 nM	Dose-dependent effect	6.5 nM	Dose-dependent effect	CCCC[C@H](N)C(=O)Nc1cc(C(=O)N[C@@H](Cc2c[nH]c3ccccc23)C(=O)OCc2ccccc2)ccc1N	inactive
